Experimental data reported in ChEMBL document CHEMBL1139751, “Discovery of small molecule inhibitors of integrin alphavbeta3 through structure-based virtual screening” (Bioorg Med Chem Lett, 2006).
Calls of active or inactive are those of the source. The rule behind the calls is not given here.

Assays:
[1] = target: Integrin alpha-V/beta-3 (Homo sapiens, UniProt P05106+P06756); assay: Inhibition of integrin alphavbeta3 mediated cell adhesion of human M21 cells to vitronectin; format: cell-based
Outline: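 Non-tissue-culture plastic 96-well plates were coated overnight with 2 µg/ml vitronectin. M21 cells were seeded with or without graded compound concentrations and allowed to adhere for 1 h at 37 °C. Adherent cells were fixed and stained, and the plates were read at 570 nm. Inhibition was calculated with compound-free wells as 100% adhesion.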

[2] = test system: M21; assay: Inhibition of human M21 cell migration assessed by measuring migration distance after 16 hrs at 30 uM by scrape motility assay; format: functional
Outline: (§1)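 Scrape motility assay with M21 melanoma cells on vitronectin-coated plates, treated with compound at 7.5, 15.0 or 30.0 µM. Migration distance was measured by phase-contrast microscopy at 8 h or 16 h. Percent inhibition was taken against untreated cells. Means ± SD of nine determinations from three independent experiments.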

[3] = test system: HUVEC; assay: Inhibition of bFGF-induced capillary-like structure formation in HUVECs at 30 uM after 6 hrs; format: functional, cell-based; details: Homo sapiens
Outline: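 HUVECs in ECM gel stimulated with 100 ng/ml bFGF, with or without compound, for 6 h. PBS served as the unstimulated control. Capillary-like structures were viewed by phase-contrast microscopy.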

[4] = test system: M21; assay: Inhibition of human M21 cell migration after 8 hrs at 30 uM by scrape motility assay; format: functional; details: M21, 8 h; outline: as §1
[5] = test system: M21; assay: Inhibition of human M21 cell migration assessed by measuring migration distance after 8 hrs at 7.5 uM by scrape motility assay; format: functional; outline: as §1
[6] = test system: M21; assay: Inhibition of human M21 cell migration assessed by measuring migration distance after 8 hrs at 15 uM by scrape motility assay; format: functional; outline: as §1
[7] = test system: M21; assay: Inhibition of human M21 cell migration assessed by measuring migration distance after 8 hrs at 30 uM by scrape motility assay; format: functional; outline: as §1
[8] = test system: M21; assay: Inhibition of human M21 cell migration after 8 hrs at 15 uM by scrape motility assay; format: functional; details: M21, 8 h; outline: as §1
[9] = test system: M21; assay: Inhibition of human M21 cell migration after 8 hrs at 7.5 uM by scrape motility assay; format: functional; details: M21, 8 h; outline: as §1
[10] = test system: M21; assay: Inhibition of human M21 cell migration at 15 uM after 16 hrs by scrape motility assay; format: functional; details: M21, 16 h; outline: as §1
[11] = test system: M21; assay: Inhibition of human M21 cell migration at 30 uM after 16 hrs by scrape motility assay; format: functional; details: M21, 16 h; outline: as §1
[12] = test system: M21; assay: Inhibition of human M21 cell migration at 7.5 uM after 16 hrs by scrape motility assay; format: functional; details: M21, 16 h; outline: as §1
[13] = test system: M21; assay: Inhibition of human M21 cell migration assessed by measuring migration distance after 16 hrs at 7.5 uM by scrape motility assay; format: functional; outline: as §1
[14] = test system: M21; assay: Inhibition of human M21 cell migration assessed by measuring migration distance after 16 hrs at 15 uM by scrape motility assay; format: functional; outline: as §1

Integrin alpha-V/beta-3, sequence (P05106 27-788 limits assumed): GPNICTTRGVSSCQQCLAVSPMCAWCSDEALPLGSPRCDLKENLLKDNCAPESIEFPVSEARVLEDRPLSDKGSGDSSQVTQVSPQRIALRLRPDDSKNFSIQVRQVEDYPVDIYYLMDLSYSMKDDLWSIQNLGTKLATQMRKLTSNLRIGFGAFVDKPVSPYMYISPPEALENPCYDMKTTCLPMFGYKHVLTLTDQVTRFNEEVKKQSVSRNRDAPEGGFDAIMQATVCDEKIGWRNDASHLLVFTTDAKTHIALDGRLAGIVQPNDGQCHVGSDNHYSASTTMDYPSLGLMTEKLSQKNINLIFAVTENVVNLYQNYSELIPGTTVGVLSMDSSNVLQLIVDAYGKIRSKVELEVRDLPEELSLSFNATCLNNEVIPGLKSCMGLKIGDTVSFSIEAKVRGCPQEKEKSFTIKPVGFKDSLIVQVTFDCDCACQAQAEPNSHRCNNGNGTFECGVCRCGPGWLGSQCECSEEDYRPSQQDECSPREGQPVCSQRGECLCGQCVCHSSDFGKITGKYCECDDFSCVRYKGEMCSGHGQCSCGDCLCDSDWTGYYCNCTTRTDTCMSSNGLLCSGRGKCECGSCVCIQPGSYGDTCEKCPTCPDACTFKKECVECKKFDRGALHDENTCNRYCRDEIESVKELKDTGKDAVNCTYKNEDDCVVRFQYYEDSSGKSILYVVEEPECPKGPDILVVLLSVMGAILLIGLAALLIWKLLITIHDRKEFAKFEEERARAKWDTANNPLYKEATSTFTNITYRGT
Integrin alpha-V/beta-3, sequence (P06756 31-889 limits assumed): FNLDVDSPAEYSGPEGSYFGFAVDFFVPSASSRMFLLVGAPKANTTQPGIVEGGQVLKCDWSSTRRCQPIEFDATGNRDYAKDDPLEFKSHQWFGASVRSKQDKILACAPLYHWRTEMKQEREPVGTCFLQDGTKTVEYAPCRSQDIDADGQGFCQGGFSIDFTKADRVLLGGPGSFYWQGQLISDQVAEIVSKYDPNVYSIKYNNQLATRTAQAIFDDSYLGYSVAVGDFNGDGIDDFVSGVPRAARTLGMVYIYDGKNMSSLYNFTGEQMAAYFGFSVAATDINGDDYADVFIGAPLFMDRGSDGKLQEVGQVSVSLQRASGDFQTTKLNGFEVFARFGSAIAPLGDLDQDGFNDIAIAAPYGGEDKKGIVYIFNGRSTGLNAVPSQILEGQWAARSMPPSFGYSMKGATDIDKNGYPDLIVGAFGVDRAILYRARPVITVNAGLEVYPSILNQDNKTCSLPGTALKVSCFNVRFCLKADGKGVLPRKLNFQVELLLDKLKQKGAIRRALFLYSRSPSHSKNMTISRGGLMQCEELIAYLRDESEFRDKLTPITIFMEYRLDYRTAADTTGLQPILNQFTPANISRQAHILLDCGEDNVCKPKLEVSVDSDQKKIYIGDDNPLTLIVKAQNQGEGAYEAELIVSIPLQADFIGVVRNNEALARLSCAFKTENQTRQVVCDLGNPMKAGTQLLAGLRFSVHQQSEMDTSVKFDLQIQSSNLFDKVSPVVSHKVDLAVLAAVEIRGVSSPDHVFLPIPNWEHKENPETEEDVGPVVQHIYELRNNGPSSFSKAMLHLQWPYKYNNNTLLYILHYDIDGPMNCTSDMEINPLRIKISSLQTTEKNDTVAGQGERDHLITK
Integrin alpha-V/beta-3, sequence (P06756 891-1048 limits assumed): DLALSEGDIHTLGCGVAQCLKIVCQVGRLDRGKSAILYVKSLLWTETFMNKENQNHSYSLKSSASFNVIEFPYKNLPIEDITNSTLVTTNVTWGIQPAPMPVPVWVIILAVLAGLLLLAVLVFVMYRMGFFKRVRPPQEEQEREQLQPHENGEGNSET

Structure (SMILES) | IC50 [1] [µM] | also measured
N=C(N)NC(=N)Nc1ccc(F)c(Cl)c1 | 97.3 | 
COc1cc(NS(=O)(=O)c2ccc(NC(=O)COc3ccc(Cl)cc3Cl)cc2)nc(OC)n1 | 137 | 
N=C(N)NC(=N)Nc1ccc(Cl)cc1Cl | 66.9 | 
NC(N)=NC(N)=Nc1ccc(SC(F)F)cc1 | 178 | 
N=C(N)N=C(N)Nc1cc(Cl)cc(Cl)c1 | 33.5 | 
N=C(N)NC(=N)Nc1ccccc1Cl | > 200 | 
COc1cc(/C=C2\C(=O)N(c3ccc(C(=O)O)cc3)N=C2C)ccc1OC(=O)c1ccccc1 | 143 | 
CCOc1ccccc1N=C(N)N=C(N)N | > 200 | 
N=C(N)NC(=N)Nc1cccc(Cl)c1Cl | 87.3 | 
N=C(N)NC(=N)Nc1ccc(Cl)cc1 [4-CHLOROPHENYLBIGUANIDE] | 149 | 
N=C(N)NC(=N)Nc1ccccc1 [PHENYL BIGUANIDE] | > 200 | 
Cc1ccc(Cl)cc1N=C(N)N=C(N)N | > 200 | 
N=C(N)NC(=N)Nc1cc(C(F)(F)F)cc(C(F)(F)F)c1 | 39.5 | 
N=C(N)NC(=N)Nc1ccc(Cl)c(Cl)c1 | 38.5 | Activity [2]: 16.7 um; Activity [3]: Active; inhibition at 30 µM [4]: 96.4%; Activity [5]: 27.8 um; Activity [6]: 8.3 um; Activity [7]: 1.1 um; inhibition at 15 µM [8]: 73.1%; inhibition at 7.5 µM [9]: 9.1%; inhibition at 15 µM [10]: 67.4%; inhibition at 30 µM [11]: 86%; inhibition at 7.5 µM [12]: 39.5%; Activity [13]: 72.2 um; Activity [14]: 38.9 um
N=C(N)NC(=N)Nc1cc(C(F)(F)F)ccc1Cl | 127 | 
COc1cc(NS(=O)(=O)c2ccc(N/C=C3\C(=O)N(c4ccc(I)cc4)N=C3C)cc2)nc(OC)n1 | 53.5 | 
CCOc1cc(/C=c2\sc3nc4c(C)cccc4n3c2=O)cc(Br)c1OCC(=O)O | 132 | 
Cn1cnnc1SCC(=O)Nc1ccc(-c2nc3ccc(NC(=O)CSc4nncn4C)cc3o2)c(O)c1 | 162 | 
NC(N)=NC(N)=Nc1cc(Cl)ccc1Cl | 100 | 
N=C(N)NC(=N)Nc1cccc(Cl)c1 | 191 | 
CSc1cccc(NC(=N)NC(=N)N)c1 | > 200 | 
CCOC(=O)c1cccc(N=C(N)N=C(N)N)c1 | > 200 | 
CSc1ccccc1N=C(N)N=C(N)N | > 200 | 
O=C(Nc1ccccc1C(=O)O)c1ccc(N2C(=O)c3ccc(Oc4ccc([N+](=O)[O-])cc4)cc3C2=O)cc1 | 180 | 
N=C(N)NC(=N)Nc1ccc(SC(F)(F)F)cc1 | 101 | 
